Only some compounds are listed: those with a hit (about 1.7% of all), similar ones and a draw of the others.
MT1-MMP act inh = inhibitors of human MT1-MMP activation | 0.061% of 360,000 active | HT1080 RFP-PRO-GFP cells, GFP/RFP ratio fluorescence, overnight; percent of plate control window, DMSO zero | GFP/RFP ratio change, % at 20 µM | AID 651647 | P50281;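 active = GFP/RFP ratio change of at least 30% with cell ATP level not reduced by more than half and red fluorescence within 50% of control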
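system = RFP-PRO-GFP reporter HT1080 cells | dosing = 20 µM single dose, 1% DMSO | timing = overnight cell settling, then overnight compound exposure, 37 °C, 5% CO2 | read-out basis = GFP/RFP fluorescence ratio | controls = DMSO and RFP-L50D-GFP cell wells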
PABP polyA inh = PABP-poly(A) binding inhibition; P11940; inhibition, % at 35 µM; 1% of 290,000 active; PABP-poly(A) RNA binding, fluorescence polarization;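 also: calls also rest on retests at 20 µM and on dose response follow-up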
Target sequence (P11940 whole entry, looked up): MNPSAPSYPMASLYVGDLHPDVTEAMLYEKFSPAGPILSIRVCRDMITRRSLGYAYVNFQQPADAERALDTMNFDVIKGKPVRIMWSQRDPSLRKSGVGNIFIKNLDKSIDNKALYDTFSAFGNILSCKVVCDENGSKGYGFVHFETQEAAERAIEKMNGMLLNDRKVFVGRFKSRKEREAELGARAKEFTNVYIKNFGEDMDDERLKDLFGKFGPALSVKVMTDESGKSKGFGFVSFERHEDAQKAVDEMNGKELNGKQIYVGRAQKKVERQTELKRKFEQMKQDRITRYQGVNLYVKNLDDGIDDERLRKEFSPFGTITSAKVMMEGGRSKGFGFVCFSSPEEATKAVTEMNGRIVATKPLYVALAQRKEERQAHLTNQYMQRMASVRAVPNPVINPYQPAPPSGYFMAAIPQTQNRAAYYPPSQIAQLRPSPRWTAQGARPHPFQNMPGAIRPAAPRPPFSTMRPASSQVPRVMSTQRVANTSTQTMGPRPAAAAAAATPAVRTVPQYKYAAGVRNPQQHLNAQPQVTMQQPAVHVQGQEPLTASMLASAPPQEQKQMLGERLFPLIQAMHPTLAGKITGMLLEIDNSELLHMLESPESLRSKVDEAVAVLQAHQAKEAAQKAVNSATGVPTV
PABP1 MLLE inh = blocks PAM2 peptide binding to the PABP1 MLLE domain. AID 588489. P11940. 0.36% of 360,000 active. GST-MLLE / FITC-PAM2 fluorescence polarization. inhibition, % at 20 µM; in the data active = inhibition above about 35%, passing the limit was not always enough
SKN-1 inh = inhibitors of C. elegans SKN-1. inhibition, % at 21.8 µM. 0.49% of 360,000 active. C. elegans VP596 Pgst-4::GFP/RFP ratio, acrylamide-induced, 24 h;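 active = interference check ratio from 0.5 to 1.5 plus GFP to RFP signal ratio inhibition reaching or exceeding a fixed threshold, cut at about 30% in these data, passing the limit was not always enough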
eIF4H FP inh = inhibitors of RNA binding by human eIF4H; inhibition, % at 35 µM; 0.94% of 290,000 active; Q15056; eIF4H fluorescence polarization binding assay;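 also: calls also rest on retests at 20 µM and on dose response follow-up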
Each line names hits and unclear results; the compound was inactive in the other large screens; ! = a repeat was not active. Unless noted, no rule for the calls is given here.

CCCCN1C2=C(C(=O)CCC2)C(c2ccc(Cl)c(Cl)c2)C2=C1c1ccccc1C2=O (stereo not given)	PABP polyA inh 92, eIF4H FP inh 90
CN(C)N(C(=O)c1cc(-c2cccs2)nn1-c1ccccc1)C1CCS(=O)(=O)C1 (stereo not given)	none (no result: PABP polyA inh, eIF4H FP inh)
O=c1c2c([nH]c3ccccc13)CCC2	none
Cc1ccc(C(C)(C)NC(=O)C2CCC(=O)N(Cc3ccccc3F)C2)cc1 (stereo not given)	none
COc1cccc2cc(C(=O)N3CCc4ccccc43)c(=O)oc12	none
O=C(Nc1cccc(-c2csc(Nc3ccccc3)n2)c1)c1ccccc1	SKN-1 inh 46.5
Cc1c(Cl)sn(-c2ccc(Cl)cc2)c1=O	none
N#Cc1cc(-c2ccccc2)[nH]c1-c1nccc2ccccc12	none
Cc1nc(N)[nH]c(=O)c1CCCNc1ccc(CCC2(CCl)OCCO2)cc1	none (no result: PABP polyA inh, eIF4H FP inh)
CCOC(=O)CN/C=C(\C#N)c1ccccc1	none
CC(C)C(=O)NCCc1nc(-c2ccccc2Cl)no1	SKN-1 inh 36 (no result: PABP polyA inh, eIF4H FP inh)
Nc1nnc(SC2CC(=O)N(c3ccccc3)C2=O)s1 (stereo not given)	PABP1 MLLE inh 42
O=c1cc(/C=C/c2ccccc2)oc2ccccc12	SKN-1 inh 43
Cn1ncc(Br)c1NC(=O)Nc1ccc(Cl)cc1	none
CN(C(=O)C1Cc2c(-c3ccccc3Oc3ccccc3)ccnc2O1)c1ccccc1 (stereo not given)	SKN-1 inh 35 (no result: PABP polyA inh, eIF4H FP inh)
Cn1ncc2nnn(-c3ccccc3)c(=O)c21	none
Cc1ccc(NC(=O)C2CCN(S(=O)(=O)c3cccnc3)CC2)cc1C	none
Cc1cc(OCC(O)CN2CCN(C)CC2)ccc1C(C)C (stereo not given)	SKN-1 inh 36!
COc1ccc(NC(=O)c2c3c(nc4ccccc24)CCC3)cc1S(=O)(=O)N1CCOCC1	PABP polyA inh 8.5
O=C1N/C(=C/c2cccn2-c2ccc(F)cc2)C(=O)N1Cc1ccccc1	none
N/C(=N\OC(=O)c1ccc(Cl)cc1Cl)c1ccncc1	SKN-1 inh 40
CCN(CC(=O)Nc1c(F)cccc1F)C(=O)Cc1ccc2c(c1)CCC2	PABP1 MLLE inh 41 (no result: PABP polyA inh, eIF4H FP inh)
CCS(=O)(=O)c1nc(S(=O)(=O)c2ccc(C)cc2)c(NCCCn2ccnc2)s1	none
O=C(O)c1ccc(-n2cccc2/C=C2/SC(=O)N(CC(=O)N3CCCC3)C2=O)cc1	PABP polyA inh 79.5, eIF4H FP inh 83.7
CCc1ccc(Nc2oc(C)cc(=O)c2C(C)=O)cc1	SKN-1 inh 69
c1ccc(CN2CCN(C3=Nc4cccc5cccc3c45)CC2)cc1	eIF4H FP inh 94
O=S(=O)(NC(=S)NC1CCCCC1)c1ccccc1	PABP1 MLLE inh 37
COc1ccc(C2=CC3=C(Br)C(=O)C(C)(O)C(=O)C3=CO2)cc1 (stereo not given)	PABP polyA inh 56
O=C(Nc1ccc(F)cc1F)NC1CCCCCCC1	none
Cc1cccc(N2CCN(C(=O)COc3cc(=O)n(C)c4ccccc34)CC2)c1C	none
COc1ccccc1C1CC(c2cccs2)=Nc2ccccc2S1 (stereo not given)	PABP1 MLLE inh 46
CCOc1ccc(NC(=S)N=Nc2c(O)[nH]c3ccccc23)cc1	PABP1 MLLE inh 37.8
c1ccc(-c2ccc(-c3nccc4ccccc34)[nH]2)cc1	PABP polyA inh 13, eIF4H FP inh 62 (no result: MT1-MMP act inh, PABP1 MLLE inh, SKN-1 inh)
CC(C)CNS(=O)(=O)c1ccc(S(=O)(=O)N2CCC3(CC2)OCCO3)cc1	PABP polyA inh active, eIF4H FP inh inconclusive
COc1ccc(CNC(=O)CCS(=O)(=O)c2ccc3c(c2)NC(=O)CS3)cc1	none
COc1ccc(C2=NNC(c3cc(Cl)cc4c3OCOC4)C2)c(O)c1 (stereo not given)	eIF4H FP inh 52 (no result: MT1-MMP act inh, PABP1 MLLE inh, SKN-1 inh)
CN(C)c1ccc(S(=O)(=O)NCC(=O)N2CCN(S(=O)(=O)c3cccc(F)c3)CC2)cc1[N+](=O)[O-]	none (no result: PABP polyA inh, eIF4H FP inh)
Cc1occc1C(=O)NCc1ccc(C(=O)O)o1	none
Cc1cc[n+](-c2[nH]c(=O)sc2/C=N/N=C(\[O-])c2ccncc2)cc1	PABP polyA inh 74, PABP1 MLLE inh 41, eIF4H FP inh 100
COc1ccc2nc(NC(=O)CSC3=NCCS3)sc2c1	none
O=C(Nc1ccccc1N1CCCCC1)C1=COCCO1	none (no result: PABP polyA inh, eIF4H FP inh)
CCOc1ccc(S(=O)(=O)N/N=C(\C)C2CCCCC2)cc1	PABP polyA inh active, eIF4H FP inh 71
COc1ccccc1-c1nn2c(-c3ccco3)nnc2s1	eIF4H FP inh 59
COCCCn1c(=O)c2ccccc2n(Cc2cccc(C)c2)c1=O	SKN-1 inh 40
Cc1nnc(NC(=O)C2c3ccccc3Oc3ccccc32)s1	PABP1 MLLE inh 38
COCOCCn1cc(CN2CCS(=O)(=O)N(Cc3ccc(-c4cccc(N(C)C)c4)cc3)C(C(C)C)C2=O)nn1 (stereo not given)	SKN-1 inh 36 (no result: PABP polyA inh, eIF4H FP inh)
O=C(COC(=O)Cc1n[nH]c(=O)c2ccccc12)NNC(=O)c1ccc(Cl)cc1	none (no result: PABP polyA inh, eIF4H FP inh)
COc1ccnc(CN(C)C(=O)C2CCC(=O)N(CCN(C)C)C2)c1 (stereo not given)	eIF4H FP inh 54
Cc1ccc(N=C2NC(=O)/C(=C\c3cccs3)S2)cc1C	none
CCC(C)C(=O)Nc1nnc(CCc2ccccc2)s1 (stereo not given)	none
COc1ccc(-c2nc(=S)c3c(n2CCN2CCOCC2)CC(C)(C)OC3)cc1	none
Cc1cccc(NC(=O)CC2SC(=O)N(c3ccccc3)C2=O)c1 (stereo not given)	none
Cc1cc(-c2cc(-c3ccc(Cl)cc3)nc(N)c2C#N)co1	PABP polyA inh 44, eIF4H FP inh inconclusive
CCOC(=O)C(Oc1ccc2c(-c3ccc(OC)cc3)cc(=O)oc2c1C)c1ccccc1 (stereo not given)	SKN-1 inh 36
CCOC(=O)C(C)NC(=O)c1cn(-c2ccc(OC)cc2)c(=O)c2ccccc12 (stereo not given)	none
CCCCn1c(O)c(/C=C/C=C/C=Nc2ccccc2)sc1=S	eIF4H FP inh 54
CCOC(=O)N1CCC2(CC1)C(C#N)=C(N)Oc1n[nH]c(C)c12	none
O=C(/C=C/c1ccc(Br)cc1)c1ccc(NC2=NCCCS2)cc1	SKN-1 inh 83
N/C(=N\OC(=O)COc1ccc2ccccc2c1)c1ccncc1	SKN-1 inh 39
CC(C)CN1C(=O)NC(NS(=O)(=O)c2ccc(N)cc2)(C(F)(F)F)C1=O (stereo not given)	none
COc1ccc2oc(=O)c(C(=O)OCc3ccccc3)cc2c1	PABP1 MLLE inh 43
O=C(NC(=S)N1CCCC1)c1ccccc1Cl	none
O=C1/C(=C\c2cccnc2)CCc2ccccc21	none
O=C(CN1c2cccc3cccc(c23)S1(=O)=O)NCCc1ccc(F)cc1	none (no result: PABP polyA inh, eIF4H FP inh)
COc1ccc(NC(=S)NC(NC(=O)c2ccc(Cl)cc2Cl)C(Cl)(Cl)Cl)c([N+](=O)[O-])c1 (stereo not given)	PABP1 MLLE inh 36
CC(C)c1onc(C(=O)N(C)C2CCCCC2)c1[N+](=O)[O-]	none
CCN(C(=O)CN1C(=O)S/C(=C\c2ccc(Cl)cc2)C1=O)C1CCS(=O)(=O)C1 (stereo not given)	none
CCc1ccc(NC(=O)c2[nH]c(C)c(C(C)=O)c2C)cc1	none
CCOc1ccc(/C=C/C(=O)Nc2ccccc2C(F)(F)F)cc1	PABP polyA inh 94, eIF4H FP inh active
